Measured values collected from several papers.
Target: Cyclin-dependent kinase 9 (CDK9, Homo sapiens, UniProt P50750)

COc1ccc2[nH]c3c4[nH]c5ccc(OC)cc5c4c4c(c3c2c1)C(=O)NC4=O  remaining binding (binding; 1 µM): 58%
CC(C)(C)c1cnc(CSc2cnc(NC(=O)C3CCN(C(=O)CCOCCCN4Cc5cc6c(cc5C4)C(=O)N(C4CCC(=O)NC4=O)C6=O)CC3)s2)o1 (stereo not drawn)  inhibition (protein level; degrader; western blot; TC-71; 25 nM): 85.1%
CO[C@@H]1[C@H](N(C)C(=O)c2ccccc2)C[C@H]2O[C@]1(C)n1c3ccccc3c3c4c(c5c6ccccc6n2c5c31)C(=O)NC4  inhibition (enzyme activity; inhibitor; 1 µM): 3%
C1=C/COCc2cc(ccc2OCCN2CCCC2)Nc2nccc(n2)-c2cccc(c2)COC/1  remaining binding (binding; 0.1 µM): 64%
C=CC(=O)N1CCC[C@@H](n2nc(-c3ccc(Oc4ccccc4)cc3)c3c(N)ncnc32)C1  inhibition (enzyme activity; inhibitor; 1 µM): 2%
CC(C)(C)c1cnc(CSc2cnc(NC(=O)C3CCN(CC(=O)NCCOCCOCCOCCNc4cccc5c4C(=O)N(C4CCC(=O)NC4=O)C5=O)CC3)s2)o1 (stereo not drawn)  inhibition (protein level; degrader; western blot; TC-71; 25 nM): 36.8%
Cc1ccc(NC(=O)c2ccnc(C(F)(F)F)c2)cc1-c1cc(OCCO)nc(N2CCOCC2)c1  remaining binding (binding; 1 µM): 100%
CC(C)(C)c1cnc(CSc2cnc(NC(=O)C3CCN(C(=O)CCCCCCCN4Cc5cc6c(cc5C4)C(=O)N(C4CCC(=O)NC4=O)C6=O)CC3)s2)o1 (stereo not drawn)  inhibition (protein level; degrader; western blot; TC-71; 25 nM): 94.4%
C[C@]1(O)CCCN(c2nc(Nc3ccc(S(=O)(=O)N[C@H]4CC[C@H](CN5CCN(c6ccc(C7CCC(=O)NC7=O)cc6F)CC5)CC4)cc3F)ncc2C(F)(F)F)C1 (stereo partly drawn)  remaining binding (binding; competition with immobilised ligand; 1 µM): 95%
CC(C)(C)c1cnc(CSc2cnc(NC(=O)C3CCN(C(=O)CCCCCCCCCCCN4Cc5cc6c(cc5C4)C(=O)N(C4CCC(=O)NC4=O)C6=O)CC3)s2)o1 (stereo not drawn)  inhibition (protein level; degrader; western blot; TC-71; 25 nM): 78%
CNS(=O)(=O)c1ccc(Nc2ncc(C(F)(F)F)c(N3CCC[C@](C)(O)C3)n2)c(C)c1  remaining binding (binding; competition with immobilised ligand; 1 µM): 98%
N#Cc1ccc(NC(=O)Nc2ccccc2)cc1  remaining binding (cell-free assay; competition with immobilised ligand; 25 µM): 100%
